One data set has as its system sigma-1 receptors. The settings on record: ref Cao et al, 2016, cited from earlier work; for sigma-1/DAT binding ratio: ratio of binding affinities, Hiranita et al, 2017.
The subject of data set [1] is cocaine-induced reinstatement. The note with it: ref Zhang et al, 2017; cited from earlier work.
For data set [2], the system named is locomotion. The note with it: cited from earlier work.
For data set [3] the following is noted: mouse, previously conducted; ref Supplemental Material; cited from earlier work.
The subject of data set [4] is cocaine self-administration. The note with it: cited from earlier work.
The test system of data set [5] is saccharin self-administration. The data set is described as follows: Saccharin self-administration. The settings on record: rats (Supplemental Figure S3). In kind it is in vivo, rat.
Data set [6] in a line: Phase I metabolic stability in rat liver microsomes. In kind it is in vitro ADME. Background: Liver microsomes are vesicles of endoplasmic reticulum, rich in cytochrome P450 enzymes.
In data set [7] the test system is locomotion. The data set is described as follows: Locomotion during saccharin self-administration. In kind it is in vivo, rat. The settings on record: rats (Supplemental Figure S3).
Data set [8] has as its system METH self-administration. The data set is described as follows: Intravenous METH self-administration, short access. It is filed as in vivo, rat. The note with it: for reduction of METH intake: ShA rats (Supplemental Figure S2). The gist of the method:
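Rats (225-275 g at start, reverse light cycle, free food/water) trained on i.v. METH, 10-15 sessions, then 10 FR1 sessions of 1 h (ShA) or 6 h (LgA) access. Test compound i.p. (vehicle up to 100 mg/kg), 30 min or 1 h pretreatment, then FR1 session; Latin-square, within-subjects. Mean ± SEM; ANOVA or paired t-test vs vehicle, Holm-Sidak.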

Data set [9] relates to sucrose self-administration. The settings on record: rats; ref Zhang et al, 2017; cited from earlier work.
The test system of data set [10] is cocaine-induced locomotion. The note with it: ref Zhang et al, 2017; cited from earlier work.
For the next data set, the system named is brain stimulation reward. The settings on record: cited from earlier work.
A short description of data set [11]: Plasma and brain levels after single i.p. dose in rats. In kind it is in vivo. The settings on record: rat. The gist of the method:
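Rats given a single 10 mg/kg i.p. dose, freshly prepared in 10% DMSO and 10% Tween 80 diluted with sterile saline. At 30 and 120 min (n = 3 per time point), CO2 euthanasia. Heparinized cardiac-puncture blood was spun at once for plasma. Brain was dissected and flash-frozen at -80°C.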

The target in data set [12] is dopamine transporter (DAT). The settings on record: read-out: Ki, DAT affinity; ref Cao et al, 2016; Zhang et al, 2017; cited from earlier work.
The subject of data set [13] is METH self-administration. The settings on record: cited from earlier work.
The conditions of data set [14]: ref Cao et al, 2016; cited from earlier work.
[15] abbreviates: 10 mg/kg i.p., 30 min post-administration.
The mark [16] stands for this setting: 10 mg/kg i.p., 2 h (120 min) post-administration.
Setting [17] is: rats, ref Hiranita et al, 2014, 2017.
Setting [18] is: 10-30 mg/kg, ref Zhang et al (2017).
Where [19] appears, read: 100 mg/kg i.p., 1 h pretreatment, vs vehicle.
The mark [20] stands for this setting: all doses tested i.p. (JJC8-088 3, 10, 30 mg/kg; JJC8-089 1, 3, 10, 30 mg/kg).

These results are taken from paper PMC5820113 (Neuropharmacology, 2017).

Like-named read-outs stand apart in the source and are kept apart here. Bounds are passed on as bounds.

With `Fc1ccc(C(SCCNCCCc2ccccc2)c2ccc(F)cc2)cc1` [JJC8-016, N-[2-([bis(4-fluorophenyl)methyl]thio)ethyl]-3-phenylpropan-1-amine], the “affinity for sigma-1 receptors” value in the data set with sigma-1 receptors is listed as “high affinities”. For the same compound, in data set [1], the cocaine-induced reinstatement entry is on record as “effectively inhibited”. The locomotor activity result in the data set on locomotion [2] (ref Zhang et al, 2017) is listed as “without affecting”. Moreover, the brain penetration entry in [3] is on record as “good brain penetration”. Also, the cocaine self-administration result in [4] (ref Zhang et al, 2017) is on record as “effectively inhibited”. In addition, the “saccharin (sweetened water) self-administration” value (“saccharin” for short) in data set [5] is “significantly reduced”. The half-life – broadly, the time in which the quantity being followed falls by half – in data set [6] turned out to be 9 min. Moreover, the locomotion entry with locomotion [7] is on record as “without causing significant locomotor effects”. In the data set on METH self-administration [8] (30 mg/kg i.p., vs vehicle), the “METH intake, LgA rats entire 6 h session” value is reported as “significantly decreased”; the “METH intake, LgA rats first hour” value was “significantly decreased”; the “METH intake, ShA rats 1 h session” value was “significantly decreased”. This compound also came in with a reduction of self-administration in the data set with METH self-administration [8] (LgA rats, 1 h time point (Supplemental Figure S2)) greater than 50%. Besides, in the data set with METH self-administration [8], the “reduction of METH intake” value is greater than 50%. Moreover, in [9], the sucrose self-administration result was “reduce”. For the same compound, the cocaine-induced locomotion entry in data set [10] is “effectively inhibited”. In the data set on brain stimulation reward (ref Zhang et al, 2017), the intracranial self-stimulation entry is on record as “without affecting”.

On to `CC(O)CN1CCN(CC[S+]([O-])C(c2ccc(F)cc2)c2ccc(F)cc2)CC1` (stereo not drawn) [JJC8-091, 1-[4-(2-[(bis[4-fluorophenyl]methyl)sulfinyl]ethyl)piperazin-1-yl]propan-2-ol], for which the “saccharin” value in [5] is recorded as “significantly reduced”. The same compound registered a half-life in data set [6] of 126 min. Moreover, the locomotion result in the data set on locomotion [7] is reported as “without causing significant locomotor effects”. Further, the “METH intake, LgA rats entire 6 h session” value with METH self-administration [8] (10 mg/kg i.p., vs vehicle) is “significant reduction”; in the data set with METH self-administration [8] (30 mg/kg i.p., vs vehicle), “significant reduction”; in the data set with METH self-administration [8] (56 mg/kg i.p., vs vehicle), “significant reduction”. Moreover, the “METH intake, LgA rats first hour” value in the data set with METH self-administration [8] (56 mg/kg i.p., vs vehicle) was “decreased”. Further, in the data set with METH self-administration [8] (56 mg/kg i.p., vs vehicle), the “METH intake, ShA rats 1 h session” value is “decreased”. Further, the brain level amounted to 0.45 ± 0.18 nmol/g in [11] (setting [15]) and 0.30 ± 0.015 nmol/g in [11] (setting [16]). Besides, the Ki (as a rule, the equilibrium dissociation constant of an inhibitor or competing ligand from its target) in [12] was 289 nM.

For the compound `CCCCN1[C@@H]2CC[C@H]1CC(OC(c1ccc(F)cc1)c1ccc(F)cc1)C2` (stereo partly drawn) [JHW 007, reference compound], in the data set on sigma-1 receptors, the sigma-1/DAT binding ratio is listed as 0.20-0.23. The cocaine self-administration result in [4] (setting [17]) was “effectively block”. For the same compound, the METH self-administration result with METH self-administration [13] (setting [17]) is “effectively block”.

For `NC(=O)C[S@@+]([O-])C(c1ccccc1)c1ccccc1` [R-MOD, [R]-2-[(diphenylmethyl)sulfinyl]acetamide, reference compound], in the data set on locomotion [2] (setting [18]), the locomotion entry is listed as “increased”. The “saccharin” value in [5] is on record as “did not alter”. The half-life in [6] is 55 min. For the same compound, in the data set with locomotion [7], the locomotion result was “did not alter”. Also, in the data set on METH self-administration [8] (setting [19]), the “METH intake, LgA rats first hour” value was “significantly decreased” and the “METH intake, ShA rats 1 h session” value is given as “significantly decreased”. In addition, the “METH intake, LgA rats entire 6 h session” value in the data set on METH self-administration [8] (100 mg/kg i.p., vs vehicle (p = 0.058)) was “nonsignificant”. Besides, in the data set on METH self-administration [8], the “reduction of METH intake” value is recorded as greater than 50%. In addition, the brain stimulation reward result in the data set on brain stimulation reward (setting [18]) was “enhanced”.

On to `CC(O)CN1CCN(CCSC(c2ccc(F)cc2)c2ccc(F)cc2)CC1` (stereo not drawn) [JJC8-089, 1-[4-(2-[(bis[4-fluorophenyl]methyl)thio]ethyl)piperazin-1-yl]propan-2-ol], for which, in the data set on sigma-1 receptors, the sigma-1/DAT binding ratio is 0.24 and the “affinity for sigma-1 receptors” value is given as “high affinities”. Moreover, the “saccharin” value in data set [5] was “significantly reduced”. This compound also displayed a half-life in data set [6] of 14 min. The locomotion result with locomotion [7] is on record as “without causing significant locomotor effects”. For the same compound, the “METH intake, LgA rats entire 6 h session” value in the data set with METH self-administration [8] (30 mg/kg i.p., vs vehicle) is reported as “significantly decreased”. In addition, the “reduction of METH intake” value in the data set with METH self-administration [8] is greater than 50%. In the data set on METH self-administration [8] (setting [20]), the “METH intake, LgA rats first hour” value is “only observed a group effect” and the “METH intake, ShA rats 1 h session” value is “only observed a group effect”. This compound also gave a brain level in [11] (setting [15]) of 7.6 ± 0.3 nmol/g. For the same compound, in [11] (setting [16]), the brain level is given as 3.6 ± 0.7 nmol/g. For the same compound, the Kp (commonly tissue or fluid exposure divided by exposure in the circulation) in data set [11] (brain/plasma, ip, 10 mg/kg) was in the range of 8 to 9. For the same compound, the Ki in [12] is 16.7 nM.

Regarding `NC(=O)C[S+]([O-])C(c1ccccc1)c1ccccc1` (racemic) [(±)-modafinil], the METH self-administration entry with METH self-administration [13] (300 mg/kg, very high dose, ref Reichel and See (2012)) was “significantly decreased”.

Turning to `[O-][S+](CCN1CCN(CC(O)Cc2ccccc2)CC1)C(c1ccc(F)cc1)c1ccc(F)cc1` (stereo not drawn) [JJC8-088, 1-[4-(2-[(bis[4-fluorophenyl]methyl)sulfinyl]ethyl)piperazin-1-yl]-3-phenylpropan-2-ol], in the data set with sigma-1 receptors, the sigma-1/DAT binding ratio was greater than 100. The Ki on sigma-1 receptors (read-out: Ki, sigma1 receptors) is 336 nM; in data set [12], 2.53 nM. Further, in [5], the “saccharin” value is “increased”. Also, the half-life in data set [6] turned out to be 39 min. The locomotion entry in the data set on locomotion [7] was “increased”. Moreover, in the data set with METH self-administration [8] (all doses tested i.p. (3, 10, 30 mg/kg)), the “METH intake, LgA rats entire 6 h session” value is “did not affect”. In the data set on METH self-administration [8] (setting [20]), the “METH intake, LgA rats first hour” value was “did not significantly change”. Moreover, the “METH intake, ShA rats 1 h session” value in the data set on METH self-administration [8] (setting [20]) is on record as “did not significantly change”. In addition, in data set [14], the “t1/2 in mouse liver microsomes” value is reported as 12.9 min. In addition, the “levels in both brain and plasma” value in data set [11] (10 mg/kg i.p., 30 min and 2 h) is recorded as “low levels”. Further, the brain level result in [11] (setting [15]) is listed as “very little”; in data set [11] (setting [16]), “nearly undetectable”.
